Assay results reported in ChEMBL document CHEMBL1212737, “Novel approach for comparing the abilities of quinolones to restrict the emergence of resistant mutants during quinolone exposure” (2010).
Converted amounts (≈) assume the structure as drawn. The source made the active and inactive calls. No cut-off for these calls is given here.

How the values were obtained:
Escherichia coli [1] = assay: Antimicrobial activity against wild type Escherichia coli DM4100 by agar or broth dilution method; format: functional
Method in brief: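 K-12 strain grown in LB at 37°C; 10^4–10^5 CFU applied to agar plates or broth with a dilution series of compound; colonies counted after 2 days or turbidity scored after 1 day. MIC99 is the concentration blocking colony formation by 99%, interpolated from log-log plots.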

Escherichia coli [2] = assay: Antimicrobial activity against wild type Escherichia coli DM4100 assessed as decrease in bacterial survival at 3 times MIC by agar plate method; format: functional, organism-based
Method in brief: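 DM4100 (10^4 to 10^8 CFU) spread on quartered agar plates with drug at three times MIC; at various times a quarter excised, washed with LB, cells pelleted (5,000 × g, 5 min), diluted onto drug-free agar at 37°C, colonies counted at 24 and 48 h. Survival relative to untreated input, corrected for resistant mutants scored on 0.02 μg/ml ciprofloxacin agar; two replicate experiments.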

Escherichia coli [3] = assay: Antimicrobial activity against wild type Escherichia coli DM4100 assessed as bactericidal activity; format: functional
Method in brief: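 Liquid-culture killing: E. coli at 5 × 10^6 CFU/ml exposed 20 h to a range of drug concentrations, survivors counted by dilution and plating on drug-free agar incubated overnight at 37°C; MBC taken as concentration lowering survival by 99.9%.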

Escherichia coli [4] = assay: Ratio of mutant prevention concentration to MIC99 for wild type Escherichia coli DM4100; format: functional
Method in brief: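 Population analysis: stationary-phase DM4100 from LB spread on agar plates spanning a broad drug range; colonies counted, passaged on drug-free agar, then retested at the selecting concentration to confirm resistance. MPC is the concentration blocking colony formation from 10^10 CFU, expressed relative to MIC99.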

Escherichia coli [5] = assay: Ratio of MBC to MIC99 in wild type Escherichia coli DM4100; format: functional
Method in brief: (§1)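 MBC (99.9% kill after 20 h in liquid at 5 × 10^6 CFU/ml, survivors plated on drug-free agar) divided by MIC99 (99% block of colony formation, agar or broth dilution with 10^4–10^5 CFU, log-log interpolation); efflux-deficient tolC strain for line 4, wild-type DM4100 for line 5.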

Escherichia coli [6] = assay: Reduction quinolone resistant mutation in wild type Escherichia coli DM4100 assessed as decrease in recovery of resistant bacterial mutant colonies at 2 times MIC by agar plate assay; format: functional, organism-based
Escherichia coli [7] = assay: Reduction quinolone resistant mutation in wild type Escherichia coli DM4100 assessed as decrease in recovery of resistant bacterial mutant colonies at 5 times MIC by agar plate assay; format: functional, organism-based
Method in brief: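 Same agar-plate accumulation assay at 5× MIC99 with an inoculum of 10^9 CFU. Drug added to molten LB agar, incubated at 37°C, and cumulative colonies scored at daily intervals. Repeated with inocula of 8 × 10^6 to 10^10 CFU in two replicate experiments.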

Escherichia coli [8] = assay: Ratio of MBC to MIC99 in Escherichia coli KD1397 containing tolC::Tn10 gyrA+ mutant; format: functional; method in brief: as §1
Escherichia coli [9] = assay: Ratio of mutant prevention concentration to MIC99 for Escherichia coli KD1397 containing tolC::Tn10 gyrA+ mutant; format: functional
Escherichia coli [10] = assay: Antimicrobial activity against Escherichia coli KD1397 containing tolC::Tn10 gyrA+ mutant by agar or broth dilution method; format: functional
Method in brief: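 MIC by agar or broth dilution in LB, 37°C: 10^4–10^5 CFU applied to plates or broth cultures with serial compound concentrations. Colonies counted after 2 days, or turbid growth scored after 1 day. MIC99 is the minimal concentration blocking colony formation by 99%, interpolated from log-log plots.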

Escherichia coli [11] = assay: Antimicrobial activity against Escherichia coli KD1397 containing tolC::Tn10 gyrA+ mutant assessed as bactericidal activity; format: functional
Method in brief: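 Liquid-culture lethality: 5 × 10^6 CFU/ml aliquots exposed 20 h to a range of compound concentrations; survivors counted by dilution and plating on drug-free LB agar, overnight at 37°C. MBC taken as the concentration lowering survival by 99.9%.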

Escherichia coli [12] = assay: Reduction quinolone resistant mutation in wild type Escherichia coli DM4100 assessed as decrease in recovery of resistant bacterial mutant colonies by agar plate assay; format: functional, organism-based
Method in brief: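 Drug added to molten LB agar; 10^4–10^10 CFU of E. coli applied and incubated at 37°C for up to 2 weeks, with cumulative colonies counted daily. Day-1 colonies are taken as the preexisting-mutant baseline. Drug concentration is normalized to MIC99.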

Row | Structure (SMILES) | MIC99 (Escherichia coli [1]) [µg/mL] | inhibition (Escherichia coli [2]) | MBC (Escherichia coli [3]) [µg/mL] | Ratio (Escherichia coli [4]) | Ratio (Escherichia coli [5]) | inhibition (Escherichia coli [6]) | inhibition (Escherichia coli [7]) | Ratio (Escherichia coli [8]) | Ratio (Escherichia coli [9]) | MIC99 (Escherichia coli [10]) [µg/mL] | MBC (Escherichia coli [11]) [µg/mL] | inhibition (Escherichia coli [12])
1 | CCN1CCN(c2c(F)cc3c(=O)c(C(=O)O)cn(C4CC4)c3c2OC)CC1 | 0.14 (≈ 0.36 µM) | Active | 0.27 (≈ 0.693 µM) | 7 | 1.9 | Active | Active |  |  |  |  | 
2 | COc1c(N2CC[C@@H](CN)C2)c(F)cc2c(=O)c(C(=O)O)cn(C3CC3)c12 |  |  |  |  |  |  |  | 2.5 | 8 | 0.004 (≈ 0.0107 µM) | 0.01 (≈ 0.0266 µM) | 
3 | COc1c(N2CC[C@@H](CN)C2)c(F)cc2c(=O)n(N)c(=O)n(C3CC3)c12 |  |  |  |  |  |  |  | 2 | 3 | 0.5 (≈ 1.38 µM) | 1 (≈ 2.75 µM) | 
4 | CCC1CN(c2cc3c(cc2F)c(=O)c(C(=O)O)cn3C2CC2)CCN1 (configuration not stated) | 0.045 (≈ 0.125 µM) | Active | 0.16 (≈ 0.445 µM) | 10 | 3.5 | Active | Active |  |  |  |  | 
5 | CCC1CN(c2c(F)cc3c(=O)c(C(=O)O)cn(C4CC4)c3c2OC)CCN1 (configuration not stated) | 0.11 (≈ 0.282 µM) | Active | 0.33 (≈ 0.847 µM) | 6 | 3 | Active | Active |  |  |  |  | 
6 | CCN1CCN(c2cc3c(cc2F)c(=O)c(C(=O)O)cn3C2CC2)CC1 [ENROFLOXACIN] | 0.022 (≈ 0.0612 µM) | Active | 0.07 (≈ 0.195 µM) | 15 | 3.2 | Active | Active |  |  |  |  | 
7 | CCn1cc(C(=O)O)c(=O)c2ccc(C)nc21 |  |  |  |  |  |  |  |  |  |  |  | Dose-dependent effect
